Assay results as given in ChEMBL document CHEMBL5058577, “EUbOPEN Chemogenomics Library 2 (Multiplex)” (2022).

System: Fibroblast
Assay: Multiplex assay against human fibroblast
Format: toxicity, cell-based
In short: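 At seeding, live cells were stained with Hoechst33342, BioTracker Green Microtubule Cytoskeleton Dye, MitoTracker Red and Annexin V Alexa Fluor 680. After compound addition they were imaged on a CQ1 microscope at 37°C and 5% CO2, and CellPathfinder machine-learning gating sorted them into Hoechst high-intensity objects or normal cells, with normal cells further split into healthy, pyknosed or fragmented nuclei and pyknosed cells into mitotic or apoptotic. Tubulin, mitochondrial-mass and membrane-permeability phenotypes are given as per cents of cells with healthy nuclei.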

[1] = 12 h, 1 µM, compound concentration 1 uM, replicate 1
[2] = 12 h, 1 µM, compound concentration 1 uM, replicate 2
[3] = 12 h, 10 µM, compound concentration 10 uM, replicate 1
[4] = 12 h, 10 µM, compound concentration 10 uM, replicate 2
[5] = 24 h, 1 µM, compound concentration 1 uM, replicate 1
[6] = 24 h, 1 µM, compound concentration 1 uM, replicate 2
[7] = 24 h, 10 µM, compound concentration 10 uM, replicate 1
[8] = 24 h, 10 µM, compound concentration 10 uM, replicate 2
[9] = 48 h, 1 µM, compound concentration 1 uM, replicate 1
[10] = 48 h, 1 µM, compound concentration 1 uM, replicate 2
[11] = 48 h, 10 µM, compound concentration 10 uM, replicate 1
[12] = 48 h, 10 µM, compound concentration 10 uM, replicate 2

CCCCCC(O)/C=C/[C@H]1C(=O)CC(O)C1C/C=C\CCCC(=O)O (some centres undefined)
Population Apoptotic (%) [1]: 52% | Population Fragmented Nuclei (%) [1]: 24% | Population Healthy Nuclei (%) [1]: 65% | Population Hoechst High Intensity Objects (%) [1]: 1% | Population Membrane Permeable-Phenotype (%) [1]: 0% | Population Mitochondria Different-Phenotype (%) [1]: 4% | Population Mitotic Cells (%) [1]: 47% | Population Normal (%) [1]: 98% | Population Pyknosed Nuclei (%) [1]: 10% | Population Tubulin-Different-Phenotype (%) [1]: 19% | Total Cell Count [1]: 172 | Population Apoptotic (%) [2]: 50% | Population Fragmented Nuclei (%) [2]: 40% | Population Healthy Nuclei (%) [2]: 41% | Population Hoechst High Intensity Objects (%) [2]: 2% | Population Membrane Permeable-Phenotype (%) [2]: 7% | Population Mitochondria Different-Phenotype (%) [2]: 20% | Population Mitotic Cells (%) [2]: 50% | Population Normal (%) [2]: 97% | Population Pyknosed Nuclei (%) [2]: 18% | Population Tubulin-Different-Phenotype (%) [2]: 52% | Total Cell Count [2]: 169 | Population Apoptotic (%) [3]: 42% | Population Fragmented Nuclei (%) [3]: 16% | Population Healthy Nuclei (%) [3]: 69% | Population Hoechst High Intensity Objects (%) [3]: 0% | Population Membrane Permeable-Phenotype (%) [3]: 0% | Population Mitochondria Different-Phenotype (%) [3]: 1% | Population Mitotic Cells (%) [3]: 57% | Population Normal (%) [3]: 99% | Population Pyknosed Nuclei (%) [3]: 13% | Population Tubulin-Different-Phenotype (%) [3]: 16% | Total Cell Count [3]: 139 | Population Apoptotic (%) [4]: 34% | Population Fragmented Nuclei (%) [4]: 20% | Population Healthy Nuclei (%) [4]: 56% | Population Hoechst High Intensity Objects (%) [4]: 2% | Population Membrane Permeable-Phenotype (%) [4]: 3% | Population Mitochondria Different-Phenotype (%) [4]: 7% | Population Mitotic Cells (%) [4]: 65% | Population Normal (%) [4]: 97% | Population Pyknosed Nuclei (%) [4]: 23% | Population Tubulin-Different-Phenotype (%) [4]: 41% | Total Cell Count [4]: 101 | Population Apoptotic (%) [5]: 35% | Population Fragmented Nuclei (%) [5]: 20% | Population Healthy Nuclei (%) [5]: 70% | Population Hoechst High Intensity Objects (%) [5]: 0% | Population Membrane Permeable-Phenotype (%) [5]: 0% | Population Mitochondria Different-Phenotype (%) [5]: 2% | Population Mitotic Cells (%) [5]: 64% | Population Normal (%) [5]: 99% | Population Pyknosed Nuclei (%) [5]: 8% | Population Tubulin-Different-Phenotype (%) [5]: 21% | Total Cell Count [5]: 169 | Population Apoptotic (%) [6]: 50% | Population Fragmented Nuclei (%) [6]: 41% | Population Healthy Nuclei (%) [6]: 50% | Population Hoechst High Intensity Objects (%) [6]: 1% | Population Membrane Permeable-Phenotype (%) [6]: 4% | Population Mitochondria Different-Phenotype (%) [6]: 10% | Population Mitotic Cells (%) [6]: 50% | Population Normal (%) [6]: 98% | Population Tubulin-Different-Phenotype (%) [6]: 47% | Total Cell Count [6]: 184 | Population Apoptotic (%) [7]: 61% | Population Fragmented Nuclei (%) [7]: 17% | Population Healthy Nuclei (%) [7]: 72% | Population Hoechst High Intensity Objects (%) [7]: 2% | Population Membrane Permeable-Phenotype (%) [7]: 1% | Population Mitochondria Different-Phenotype (%) [7]: 3% | Population Mitotic Cells (%) [7]: 38% | Population Normal (%) [7]: 97% | Population Pyknosed Nuclei (%) [7]: 9% | Population Tubulin-Different-Phenotype (%) [7]: 21% | Total Cell Count [7]: 138 | Population Apoptotic (%) [8]: 33% | Population Fragmented Nuclei (%) [8]: 18% | Population Healthy Nuclei (%) [8]: 59% | Population Hoechst High Intensity Objects (%) [8]: 4% | Population Membrane Permeable-Phenotype (%) [8]: 3% | Population Mitochondria Different-Phenotype (%) [8]: 1% | Population Mitotic Cells (%) [8]: 66% | Population Normal (%) [8]: 95% | Population Pyknosed Nuclei (%) [8]: 21% | Population Tubulin-Different-Phenotype (%) [8]: 29% | Total Cell Count [8]: 101 | Population Apoptotic (%) [9]: 50% | Population Fragmented Nuclei (%) [9]: 27% | Population Healthy Nuclei (%) [9]: 66% | Population Hoechst High Intensity Objects (%) [9]: 3% | Population Membrane Permeable-Phenotype (%) [9]: 0% | Population Mitochondria Different-Phenotype (%) [9]: 2% | Population Mitotic Cells (%) [9]: 50% | Population Normal (%) [9]: 96% | Population Pyknosed Nuclei (%) [9]: 5% | Population Tubulin-Different-Phenotype (%) [9]: 19% | Total Cell Count [9]: 175 | Population Apoptotic (%) [10]: 30% | Population Fragmented Nuclei (%) [10]: 47% | Population Healthy Nuclei (%) [10]: 46% | Population Hoechst High Intensity Objects (%) [10]: 2% | Population Membrane Permeable-Phenotype (%) [10]: 3% | Population Mitochondria Different-Phenotype (%) [10]: 7% | Population Mitotic Cells (%) [10]: 70% | Population Normal (%) [10]: 97% | Population Tubulin-Different-Phenotype (%) [10]: 42% | Total Cell Count [10]: 186 | Population Apoptotic (%) [11]: 63% | Population Fragmented Nuclei (%) [11]: 17% | Population Healthy Nuclei (%) [11]: 74% | Population Hoechst High Intensity Objects (%) [11]: 4% | Population Membrane Permeable-Phenotype (%) [11]: 0% | Population Mitochondria Different-Phenotype (%) [11]: 0% | Population Mitotic Cells (%) [11]: 36% | Population Normal (%) [11]: 95% | Population Pyknosed Nuclei (%) [11]: 8% | Population Tubulin-Different-Phenotype (%) [11]: 14% | Total Cell Count [11]: 141 | Population Apoptotic (%) [12]: 33% | Population Fragmented Nuclei (%) [12]: 30% | Population Healthy Nuclei (%) [12]: 61% | Population Hoechst High Intensity Objects (%) [12]: 0% | Population Membrane Permeable-Phenotype (%) [12]: 6% | Population Mitochondria Different-Phenotype (%) [12]: 3% | Population Mitotic Cells (%) [12]: 66% | Population Normal (%) [12]: 99% | Population Tubulin-Different-Phenotype (%) [12]: 47% | Total Cell Count [12]: 104
